Experimental data reported in ChEMBL document CHEMBL1142636 (2000).
The source made the active and inactive calls. The calls are words filed in the database; no cut-off is given here.

Key:
SNB-75 = experiment: Growth inhibition of human SNB75 cells; assay type: functional
Outline: (§1)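 Tested at the NCI in its human disease-oriented in vitro screen of 60 tumour cell lines, following the Monks et al. methods. Activity is expressed as GI50, given as log molar values.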

SF-268 = experiment: Growth inhibition of human SF268 cells; assay type: functional; outline: as §1
PC-3 = experiment: Growth inhibition of human PC3 cells; assay type: functional
COLO 205 = experiment: Growth inhibition of human COLO205 cells; assay type: functional
HCT-15 = experiment: Growth inhibition of human HCT15 cells; assay type: functional
U-251 = experiment: Growth inhibition of human U251 cells; assay type: functional; outline: as §1
DMS-273 = experiment: Growth inhibition of human DMS273 cells; assay type: functional
HOP-18 = experiment: Growth inhibition of human HOP18 cells; assay type: functional
CCRF-CEM = experiment: Growth inhibition of human CCRF-CEM cells; assay type: functional
SF-539 = experiment: Growth inhibition of human SF539 cells; assay type: functional; outline: as §1
K562 = experiment: Growth inhibition of human K562 cells; assay type: functional
RXF 393 = experiment: Growth inhibition of human […] cells; assay type: functional
T47D = experiment: Growth inhibition of human T47D cells; assay type: functional; outline: as §1
MDA-MB-435 = experiment: Growth inhibition of human MDA-MB-435 cells; assay type: functional
MDA-N = experiment: Growth inhibition of human MDA-N cells; assay type: functional
MDA-MB-231 = experiment: Growth inhibition of human MDA-MB-231 cells; assay type: functional
XF498 = experiment: Growth inhibition of human XF498 cells; assay type: functional; outline: as §1
MCF7 = experiment: Growth inhibition of human MCF7 cells; assay type: functional
RPMI8266 = experiment: (§2) Growth inhibition of human RPMI8266 cells; assay type: functional
OVACR8 = experiment: (§3) Growth inhibition of human OVACR8 cells; assay type: functional
IGROV-1 = experiment: Growth inhibition of human IGROV1 cells; assay type: functional
OVACR5 = experiment: (§4) Growth inhibition of human OVACR5 cells; assay type: functional
NCI-H522 = experiment: Growth inhibition of human NCI-H522 cells; assay type: functional
Malme-3M = experiment: Growth inhibition of human MALME-3M cells; assay type: functional
UO-31 = experiment: Growth inhibition of human UO31 cells; assay type: functional; outline: as §1
UACC-257 = experiment: Growth inhibition of human UACC257 cells; assay type: functional; outline: as §1
ACHN = experiment: Growth inhibition of human ACHN cells; assay type: functional
DU-145 = experiment: Growth inhibition of human DU145 cells; assay type: functional
SK-MEL-28 = experiment: Growth inhibition of human SK-MEL-28 cells; assay type: functional; outline: as §1
OVACR3 = experiment: (§5) Growth inhibition of human […] cells; assay type: functional
M14 = experiment: Growth inhibition of human M14 cells; assay type: functional
Hs-578T = experiment: Growth inhibition of human HS578T cells; assay type: functional
UACC-62 = experiment: Growth inhibition of human UACC62 cells; assay type: functional; outline: as §1
HOP-92 = experiment: Growth inhibition of human HOP92 cells; assay type: functional
OVACR4 = experiment: (§6) Growth inhibition of human OVACR4 cells; assay type: functional
KM-20L2 = experiment: Growth inhibition of human KM20L2 cells; assay type: functional
MOLT-4 = experiment: Growth inhibition of human MOLT4 cells; assay type: functional
NCI-H460 = experiment: Growth inhibition of human NCI-H460 cells; assay type: functional
SK-MEL-5 = experiment: Growth inhibition of human SK-MEL-5 cells; assay type: functional; outline: as §1
LXFL 529 = experiment: (§7) Growth inhibition of human LXFL529 cells; assay type: functional
A549 = experiment: Growth inhibition of human A549 cells; assay type: functional
SK-OV-3 = experiment: Growth inhibition of human SK-OV-3 cells; assay type: functional; outline: as §1
A498 = experiment: Growth inhibition of human A498 cells; assay type: functional
SK-MEL-2 = experiment: Growth inhibition of human SK-MEL-2 cells; assay type: functional; outline: as §1
KM12 = experiment: Growth inhibition of human KM12 cells; assay type: functional
SW-620 = experiment: Growth inhibition of human SW620 cells; assay type: functional; outline: as §1
SF-295 = experiment: Growth inhibition of human SF295 cells; assay type: functional; outline: as §1
NCI-H322M = experiment: Growth inhibition of human NCI-H322M cells; assay type: functional
SN12C = experiment: Growth inhibition of human SN12C cells; assay type: functional; outline: as §1
HOP-62 = experiment: Growth inhibition of human HOP62 cells; assay type: functional
HCT-116 = experiment: Growth inhibition of human HCT116 cells; assay type: functional
BT-549 = experiment: Growth inhibition of human BT549 cells; assay type: functional
HCC 2998 = experiment: Growth inhibition of human HCC2998 cells; assay type: functional
CAKI-1 = experiment: Growth inhibition of human CAKI1 cells; assay type: functional
DLD-1 = experiment: Growth inhibition of human DLD1 cells; assay type: functional
NCI-H226 = experiment: Growth inhibition of human NCI-H226 cells; assay type: functional
NCI/ADR-RES = experiment: (§8) Growth inhibition of human MCF7/ADR-RES cells; assay type: functional
M19-MEL = experiment: Growth inhibition of human M19-MEL cells; assay type: functional
NCI-H23 = experiment: Growth inhibition of human NCI-H23 cells; assay type: functional
DMS144 = experiment: (§9) Growth inhibition of human DMS144 cells; assay type: functional
HT-29 = experiment: Growth inhibition of human HT29 cells; assay type: functional
LOX IMVI = experiment: Growth inhibition of human LOX IMVI cells; assay type: functional
SR = experiment: Growth inhibition of human SR cells; assay type: functional; outline: as §1
HL-60(TB) = experiment: (§10) Growth inhibition of human HL60(TB) cells; assay type: functional
SNB-19 = experiment: Growth inhibition of human SNB19 cells; assay type: functional; outline: as §1
786-0 = experiment: Growth inhibition of human 786-0 cells; assay type: functional
EKVX = experiment: Growth inhibition of human EKVX cells; assay type: functional
TK-10 = experiment: Growth inhibition of human TK10 cells; assay type: functional; outline: as §1
[1] = as §2; assay type: functional; details: read-out: pLC50 (the source's name) (converted)
[2] = as §3; assay type: functional; details: read-out: pLC50 (the source's name) (converted)
[3] = as §4; assay type: functional; details: read-out: pLC50 (the source's name) (converted)
[4] = as §5; assay type: functional; details: read-out: pLC50 (the source's name) (converted)
[5] = as §6; assay type: functional; details: read-out: pLC50 (the source's name) (converted)
[6] = as §7; assay type: functional; details: LXFL 529
[7] = as §8; assay type: functional; details: NCI/ADR-RES, read-out: pLC50 (the source's name) (converted)
[8] = as §9; assay type: functional
[9] = as §10; assay type: functional, HL-60(TB); details: HL-60, read-out: pLC50 (the source's name) (converted)
[10] = read-out: pLC50 (the source's name) (converted)

COc1ccc2c([nH]c3c(O)c(-c4c(C)cc5c([nH]c6c(CC=C(C)C)c(OC)ccc65)c4O)c(C)cc32)c1CC=C(C)C
Activity (SNB-75): inactive | Activity (SF-268): inactive | Activity (PC-3): inactive | Activity (COLO 205): inactive | Activity (HCT-15): inactive | Activity (U-251): inactive | Activity (DMS-273): inactive | Activity (HOP-18): inactive | Activity (CCRF-CEM): inactive | Activity (SF-539): inactive | Activity (K562): inactive | Activity (RXF 393): inactive | Activity (T47D): inactive | Activity (MDA-MB-435): inactive | Activity (MDA-N): inactive | Activity (MDA-MB-231): inactive | Activity (XF498): inactive | Activity (MCF7): inactive | Activity (RPMI8266): inactive | Activity (OVACR8): inactive | Activity (IGROV-1): inactive | Activity (OVACR5): inactive | Activity (NCI-H522): inactive | Activity (Malme-3M): inactive | Activity (UO-31): inactive | Activity (UACC-257): inactive | Activity (ACHN): inactive | Activity (DU-145): inactive | Activity (SK-MEL-28): inactive | Activity (OVACR3): inactive | Activity (M14): inactive | Activity (Hs-578T): inactive | Activity (UACC-62): inactive | Activity (HOP-92): inactive | Activity (OVACR4): inactive | Activity (KM-20L2): inactive | Activity (MOLT-4): inactive | Activity (NCI-H460): inactive | Activity (SK-MEL-5): inactive | Activity (LXFL 529): inactive | Activity (A549): inactive | Activity (SK-OV-3): inactive | Activity (A498): inactive | Activity (SK-MEL-2): inactive | Activity (KM12): inactive | Activity (SW-620): inactive | Activity (SF-295): inactive | Activity (NCI-H322M): inactive | Activity (SN12C): inactive | Activity (HOP-62): inactive | Activity (HCT-116): inactive | Activity (BT-549): inactive | Activity (HCC 2998): inactive | Activity (CAKI-1): inactive | Activity (DLD-1): inactive | Activity (NCI-H226): inactive | Activity (NCI/ADR-RES): inactive | Activity (M19-MEL): inactive | Activity (NCI-H23): inactive | Activity (DMS144): inactive | Activity (HT-29): inactive | Activity (LOX IMVI): inactive | Activity (SR): inactive | Activity (HL-60(TB)): inactive | Activity (SNB-19): inactive | Activity (786-0): inactive | Activity (EKVX): inactive | Activity (TK-10): inactive

C=C(C)C1CC2(C)CC1c1c(c(C)cc3c1[nH]c1ccccc13)O2 (stereo unspecified)
CC50 (SNB-75; [10]): > 25.1 µM | LC50 (SF-268): > 25.1 µM | CC50 (PC-3; [10]): > 25.1 µM | LC50 (COLO 205): > 25.1 µM | CC50 (HCT-15; [10]): > 25.1 µM | CC50 (U-251; [10]): > 25.1 µM | LC50 (DMS-273): > 25.1 µM | CC50 (HOP-18; [10]): > 25.1 µM | LC50 (CCRF-CEM): > 25.1 µM | CC50 (SF-539; [10]): > 25.1 µM | LC50 (K562): > 25.1 µM | CC50 (RXF 393; [10]): > 25.1 µM | LC50 (T47D): > 25.1 µM | LC50 (MDA-MB-435): > 25.1 µM | CC50 (MDA-N; [10]): > 25.1 µM | CC50 (MDA-MB-231; [10]): > 25.1 µM | CC50 (XF498; [10]): > 25.1 µM | CC50 (MCF7; [10]): > 25.1 µM | CC50 [1]: > 25.1 µM | CC50 [2]: > 25.1 µM | CC50 (IGROV-1; [10]): > 25.1 µM | CC50 [3]: > 25.1 µM | CC50 (NCI-H522; [10]): > 25.1 µM | CC50 (Malme-3M; [10]): > 25.1 µM | CC50 (UO-31; [10]): > 25.1 µM | CC50 (UACC-257; [10]): > 25.1 µM | CC50 (ACHN; [10]): > 25.1 µM | CC50 (DU-145; [10]): > 25.1 µM | CC50 (SK-MEL-28; [10]): > 25.1 µM | CC50 [4]: > 25.1 µM | CC50 (M14; [10]): > 25.1 µM | CC50 (Hs-578T; [10]): > 25.1 µM | CC50 (UACC-62; [10]): > 25.1 µM | CC50 (HOP-92; [10]): > 25.1 µM | CC50 [5]: > 25.1 µM | CC50 (KM-20L2; [10]): > 25.1 µM | LC50 (MOLT-4): > 25.1 µM | LC50 (NCI-H460): > 25.1 µM | CC50 (SK-MEL-5; [10]): > 25.1 µM | LC50 [6]: > 25.1 µM | LC50 (A549): > 25.1 µM | CC50 (SK-OV-3; [10]): > 25.1 µM | CC50 (A498; [10]): > 25.1 µM | CC50 (SK-MEL-2; [10]): > 25.1 µM | CC50 (KM12; [10]): > 25.1 µM | LC50 (SW-620): > 25.1 µM | CC50 (SF-295; [10]): > 25.1 µM | LC50 (NCI-H322M): > 25.1 µM | CC50 (SN12C; [10]): > 25.1 µM | LC50 (HOP-62): > 25.1 µM | CC50 (HCT-116; [10]): > 25.1 µM | LC50 (BT-549): > 25.1 µM | LC50 (HCC 2998): > 25.1 µM | CC50 (CAKI-1; [10]): > 25.1 µM | LC50 (DLD-1): > 25.1 µM | LC50 (NCI-H226): > 25.1 µM | CC50 [7]: > 25.1 µM | CC50 (M19-MEL; [10]): > 25.1 µM | LC50 (NCI-H23): > 25.1 µM | LC50 [8]: > 25.1 µM | LC50 (HT-29): > 25.1 µM | CC50 (LOX IMVI; [10]): > 25.1 µM | LC50 (SR): > 25.1 µM | CC50 [9]: > 25.1 µM | CC50 (SNB-19; [10]): > 25.1 µM | CC50 (786-0; [10]): > 25.1 µM | CC50 (EKVX; [10]): > 25.1 µM | CC50 (TK-10; [10]): > 25.1 µM
